Source: PubChem
Compounds with a hit are over-represented: about 2.5% of the library has one in this group of screens.
MC4R antag cAMP – human MC4R antagonism in cAMP assay; MC4R-expressing cells, MTII-stimulated cAMP, LANCE TR-FRET; 360,000 tested, 0.48% active; inhibition, % at 6.5 µM; AID 540295;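 active = inhibition above its plate's cutoff, the mean of tested wells on that plate plus 3 SD, cut at about 29% in these data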
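Assay system: U2OS cells stably expressing human melanocortin 4 receptor (MC4R) / Dosing: 6.5 µM / Timing: compound 30 min, challenge 1 h, detection 1 h / Measured by: Eu-cAMP/anti-cAMP TR-FRET, emission 671 nm / Replicates: singlicate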
MC4R ag barr – human MC4R agonism via beta-arrestin; U2OS MC4R beta-arrestin complementation, luminescence; percent of melanotan II response, DMSO zero; activation, % at 8.9 µM; 360,000 tested, 0.98% active; AID 540308;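 active = activation above a per-plate cutoff, the mean activation of sample wells on that plate plus 3 SD, cut at about 8% in these data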
Rev-erbA mod – modulators of human Rev-erb alpha DNA binding; P20393; Rev-erbα–FITC-DNA binding, fluorescence polarization, 90 min; activity, % at 10 µM; 370,000 tested, 0.79% active;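 active = activity above about 14%, limit read from the data; passing the limit was not always enough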
Target sequence (P20393 whole entry, looked up): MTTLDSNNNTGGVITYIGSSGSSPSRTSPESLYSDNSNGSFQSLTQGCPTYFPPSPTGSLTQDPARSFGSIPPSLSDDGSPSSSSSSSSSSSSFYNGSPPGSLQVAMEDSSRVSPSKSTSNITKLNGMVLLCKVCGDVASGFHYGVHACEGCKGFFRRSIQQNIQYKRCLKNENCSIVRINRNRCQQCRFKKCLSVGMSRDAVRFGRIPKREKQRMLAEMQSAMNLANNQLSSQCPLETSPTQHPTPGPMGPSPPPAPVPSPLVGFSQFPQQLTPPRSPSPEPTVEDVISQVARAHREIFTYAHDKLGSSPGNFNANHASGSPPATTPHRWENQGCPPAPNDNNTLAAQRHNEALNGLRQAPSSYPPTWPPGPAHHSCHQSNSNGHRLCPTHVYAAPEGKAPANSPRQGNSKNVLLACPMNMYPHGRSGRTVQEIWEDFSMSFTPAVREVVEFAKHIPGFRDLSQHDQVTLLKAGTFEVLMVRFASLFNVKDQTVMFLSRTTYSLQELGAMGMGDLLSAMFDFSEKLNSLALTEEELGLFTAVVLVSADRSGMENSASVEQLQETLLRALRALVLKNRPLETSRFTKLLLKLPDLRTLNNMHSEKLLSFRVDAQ
NTR1 ag – agonists of human neurotensin receptor NTR1; activation, % at 20 µM; 330,000 tested, 0.17% active; NTR1-U2OS beta-arrestin-GFP spot imaging, agonist mode; P30989;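 active = activation at or above 40% of the spot to cytoplasm intensity ratio, with at least 20 cells analyzed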
PG9 binder – small molecules binding HIV-1 gp120 antibody PG9 | 360,000 tested, 0.43% active | inhibition, % at 6.7 µM | TR-FRET gp120-PG9 antibody binding | AID 624416; in the data active = inhibition above about 8.5%
A number is an active result; . = inactive; / = not tested or not shown.

SMILES	MC4R antag cAMP	MC4R ag barr	Rev-erbA mod	NTR1 ag	PG9 binder
Brc1ccccc1/C=N/Nc1ccccn1	.	9.4	.	.	.
Cc1ccc(C(=O)CC(Nc2ccc(F)cc2)c2ccccc2)cc1 (stereo unspecified)	.	8.9	.	.	.
COC(=O)c1ccc(CNC(=O)COC(=O)/C=C/c2cccc(OC)c2)cc1	.	.	.	/	.
O=C1COc2ccccc2C(c2nnnn2Cc2ccccc2)N1Cc1cccs1 (stereo unspecified)	/	/	.	/	/
O=C1[C@@H](CCc2ccccc2)[C@@H]2c3ccccc3C=NN2[C@@H]2c3ccccc3C=NN12	/	/	.	/	/
COc1cc(CNCCc2ccccc2)cc(Br)c1OCC(=O)Nc1ccccc1C	.	8.6	.	.	.
COC(=O)[C@]1(CNC(=O)c2cc(F)ccc2F)CC(=O)N(C)[C@@H]1c1ccccc1	/	/	.	/	/
Cc1ccc(-n2ccc(=O)c(-c3ccnc(SCc4cccc(Cl)c4)n3)n2)cc1	.	8.6	.	.	.
O=C(NNC(=O)c1ccccc1O)c1ccc(Br)cc1	.	.	.	.	.
Cc1ccc(-c2nc3sc4c(N)ncnc4c3c3c2CCCC3)cc1	.	8.4	.	.	.
Cc1nc(SCC(=O)NCc2ccco2)c2oc3ccccc3c2n1	.	.	.	.	.
CC[C@@H](C(=O)[C@@H](C)[C@@H](O)[C@H](C)[C@@H]1O[C@@H]([C@@H](CC)C(=O)O)CC[C@@H]1C)[C@H]1O[C@]2(C=C[C@@H](O)[C@]3(CC[C@@](C)([C@H]4CC[C@](O)(CC)[C@H](C)O4)O3)O2)[C@H](C)C[C@@H]1C	.	36.1	.	/	.
COC(=O)[C@]12C[C@H](CC(=O)NCc3cccc(C(F)(F)F)c3)C(=O)N(Cc3ccc4c(c3)OCO4)C1=C[C@H](C(C)(C)C)O[C@@H]2C	/	/	.	/	.
CCN(CC)C(=O)CSc1nnc(-c2ccc(C(C)(C)C)cc2)n1Cc1ccco1	/	/	.	/	/
O=C(NC1CCCCN(Cc2ccc(Cl)cc2)C1=O)C1C2CC3CC(C2)CC1C3 (stereo unspecified)	/	/	.	/	/
CCOC(=O)Cn1nc(-c2ccccc2)c2cnc3ccc(CC)cc3c21	.	8.4	.	.	.
O=C(C[C@H]1C/C=C\C[C@H](NC(=O)OCC2c3ccccc3-c3ccccc32)C(=O)O[C@H](c2ccccc2)CNC1=O)N[C@H](CO)Cc1ccccc1	.	26.0	/	.	/
COc1cc(C(=O)OCC(=O)NCCC2=CCCCC2)ccc1OCC(C)C	.	9.2	.	.	.
Cc1ccc(C(=O)Nc2cccnc2Oc2ccc(Cl)cc2)cc1	.	.	.	.	.
Cc1cc2cc3c(cc2nc1SCC(=O)O)CCC3	.	.	.	.	.
COc1ccc(C(C)NCCC(c2ccc(OC(C)C)cc2)c2ccccc2OC)cc1 (stereo unspecified)	.	20	.	68	.
Nc1c(-c2cccs2)cnn1-c1nc(-c2ccc(F)cc2)cs1	.	9.6	.	.	.
Cc1ccc2cc3cc(C(=O)N(CC(=O)NC4CCCC4)c4cccc(C)c4C)sc3nc2c1	34	.	.	.	.
COCCCn1c(=NC(C)=O)c(C#N)cc2c(=O)n3cccc(C)c3nc21	.	.	.	.	.
COc1cccc(-c2sc3ccc(OC)cc3c2-c2ccc(OCCN(C)C)cc2)c1	.	10.2	.	.	.
SMILES	MC4R antag cAMP	MC4R ag barr	Rev-erbA mod	NTR1 ag	PG9 binder
COC(=O)[C@]12C[C@H](CC(=O)N3CCN(C(=O)C4CC4)CC3)C(=O)N(CCc3ccc(OC)c(OC)c3)C1=C[C@H](C(C)(C)C)O[C@@H]2C	/	/	.	/	/
COc1ccc(Cc2nnc(SCC(=O)c3ccc(OC)cc3)o2)cc1	.	.	.	.	.
CC1(C)Oc2ccc(C(=O)NCCCN3CCCC3)cc2NC1=O	/	/	.	/	/
COc1cccc(C(=O)O/N=C(\N)c2ccc([N+](=O)[O-])cc2)c1OC	.	8.6	.	.	.
CCC(=O)Nc1ccc(NC(=O)CSc2nc3cc4c(cc3cc2C)CCC4)cc1	.	9.4	.	.	.
O=C(/C=C/c1ccc(OCCCF)cc1)NCc1cccc(Cl)c1	.	.	.	.	.
Cc1cc(NC(=O)COC(=O)c2cccc(OCc3ccccc3)c2)no1	.	8.5	.	.	.
O=C(N/N=C/c1ccc(OC(=O)c2ccccc2Br)cc1)c1ccccn1	.	8.9	.	.	.
COC(=O)c1sc(NC(=O)CSc2nnnn2-c2cccc(OC)c2)nc1C	.	8.7	.	.	.
O=C(Cn1c2[n+](c3ccc(C(F)(F)F)cc31)CCCCC2)Nc1ccc(Br)cc1	29.6	.	/	.	/
C=CCc1ccc(OCC(O)COc2ccc(CC=C)cc2OC)c(OC)c1	.	8.7	.	.	.
O=C(NCCCCC(NC(=O)c1ccccc1)C(=O)O)OCc1ccccc1 (stereo unspecified)	/	/	.	/	.
O=C(CCc1ccccc1-c1ccccc1CCNC(=O)c1ccccc1)NCc1ccccc1	/	/	.	/	/
O=C(CN1CCC(C(O)(c2ccccc2)c2ccccc2)CC1)Nc1ccccc1	.	.	.	.	.
Cc1cccc(CCNc2nc3ccc(C)cc3n3cnnc23)c1	.	.	.	.	.
Cc1cccc(NC(=O)Nc2c(-c3ccc(C(F)(F)F)cc3)nc3ncccn23)c1	/	/	.	/	/
CCCCN(C)CC(O)Cn1cc(/C=C/C(=O)c2ccc(C)cc2)c2ccccc21 (stereo unspecified)	.	13.1	.	.	.
CCOc1ccc(-c2nnc(SCC(=O)Nc3ccc4c(c3)c3ccccc3n4CC)n2N)cc1	.	30.3	.	.	.
COc1ccc(C(=O)c2sc3nc(-c4ccc(OC)cc4)ccc3c2N)cc1	.	9.2	.	.	.
C[C@@H](NC(=O)c1ccc(C#Cc2cccc(F)c2)cn1)C(C)(C)O	/	/	.	/	/
Cc1ccc(-n2sc3cc(F)ccc3c2=O)c(C)c1	.	8.8	.	/	.
COc1ccc(-c2nc(NC(=O)c3ccc(OCC(=O)N4CCOCC4)c(OC)c3)sc2C)cc1	.	.	.	.	.
COC(=O)[C@]12C[C@H](CC(=O)NCc3ccc(C)o3)C(=O)N(Cc3ccccc3)C1=C[C@H](C(C)(C)C)O[C@@H]2C	/	/	.	/	.
COc1ccc(CN2CCC(CNC(=O)NC(C)C)CC2)cc1	/	/	.	/	/
Cc1ccsc1S(=O)(=O)n1c(CN2CCOCC2)nc2ccccc21	/	/	.	/	/
SMILES	MC4R antag cAMP	MC4R ag barr	Rev-erbA mod	NTR1 ag	PG9 binder
CN(C)c1cc(N/N=C\c2ccccc2)nc(N(C)C)n1	.	8.5	.	.	.
O=C1CSC(=Nc2ccc(Cl)cc2)N1Cc1ccco1	.	.	.	.	.
CCCCCCSC1=C(C#N)C(c2ccccc2)CC(=O)N1 (stereo unspecified)	.	10	.	.	.
O=c1[nH]c2ccccc2c2ccc(Cl)cc12	.	8.5	.	/	.
Cc1ccc(NC(=O)CC2S/C(=N/c3nccs3)N(C)C2=O)cc1C (stereo unspecified)	.	8.6	.	.	.
COc1ccc(OC)c(C(C[N+](=O)[O-])c2c(C)cc3ccccn23)c1 (stereo unspecified)	.	.	.	50.4	.
O=c1/c(=C/c2ccc(O)cc2)sc2nc3cc(Br)cnc3n12	/	/	/	.	/
O=C(CCN1CCN(C/C=C/c2ccccc2)CC1)Nc1ccc(Cl)cc1	.	.	.	.	.
CCOc1ccccc1N1CCN(C(=O)Nc2ccc(Cl)c(Cl)c2)CC1	/	/	/	.	/
CCOC(=O)Cc1cc(-c2ccc(O)cc2)nc2ccc3ccccc3c12	.	8.4	.	.	.
